Assay results published in PMC6559718 (Journal of biomolecular screening, 2016).
Each block holds one compound with its values, some of them ahead of it.

What was measured:
[1] = target: T1, human ANT2 (Homo sapiens, UniProt P05141); experiment: ADP/ATP exchange with isolated yeast mitochondria expressing hANT2; assay type: biochemical; settings: for ADP/ATP exchange activity / ADP uptake: 10 μM, isolated yeast mitochondria, hANT2 (Fig. 2B left)
T1 sequence (P05141 1-298): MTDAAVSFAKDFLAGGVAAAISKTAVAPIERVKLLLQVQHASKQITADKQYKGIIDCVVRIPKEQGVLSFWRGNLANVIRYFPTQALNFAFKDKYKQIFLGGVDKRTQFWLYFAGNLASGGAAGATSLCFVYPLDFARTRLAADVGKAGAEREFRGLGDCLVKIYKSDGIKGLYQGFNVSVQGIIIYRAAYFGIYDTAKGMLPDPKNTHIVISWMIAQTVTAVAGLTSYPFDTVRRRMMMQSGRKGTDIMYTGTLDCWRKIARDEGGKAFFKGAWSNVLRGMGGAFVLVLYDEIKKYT

[2] = system: four hANT yeast strains; experiment: Yeast growth assay in YPEG medium, the four hANT yeast strains; assay type: cell-based, Saccharomyces cerevisiae; settings: hANT1, -2, -3 or -4 yeast strains, BKA final 50 μM
[3] = system: four hANT yeast strains
[4] = system: HCT116 cells; experiment: Oxygen consumption rate in HCT116 cells; assay type: cell-based, human; settings: after ADP addition, leelamine 50 pM as printed
Outline: (§1)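 Cells were kept in RPMI1640 with 10% FBS, plated at 20,000/well, and incubated overnight at 37 °C in 5% CO2. Before the assay, medium was replaced with MAS buffer (mannitol/sucrose/KH2PO4/MgCl2/HEPES/EGTA, 0.2% fatty-acid-free BSA, pH 7.4) plus 10 mM pyruvate and […]. Sequential injections were atpenin A5, 3.5 mM ADP, plasma membrane permeabilizer, then test compound or cATR control. OCR was read on an extracellular flux analyzer.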

[5] = system: human ANT isoforms; experiment: ADP/ATP exchange in L. lactis, human ANT isoforms; assay type: biochemical; settings: single-concentration test of compounds selected from the yeast growth assay
[6] = target: T2, human ANT3 (Homo sapiens, UniProt P12236); experiment: ADP/ATP exchange with Lactococcus lactis expressing hANT3; assay type: biochemical
T2 sequence (P12236 1-298): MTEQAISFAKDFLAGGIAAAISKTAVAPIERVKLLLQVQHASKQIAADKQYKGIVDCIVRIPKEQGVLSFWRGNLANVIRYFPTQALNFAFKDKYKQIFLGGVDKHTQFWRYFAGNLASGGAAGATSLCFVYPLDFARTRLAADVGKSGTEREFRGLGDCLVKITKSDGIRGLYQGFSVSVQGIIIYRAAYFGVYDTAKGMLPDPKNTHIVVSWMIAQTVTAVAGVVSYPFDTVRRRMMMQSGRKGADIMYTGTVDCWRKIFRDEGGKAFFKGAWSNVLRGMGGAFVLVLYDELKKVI

[7] = target: T3, human ANT1 (Homo sapiens, UniProt P12235); experiment: ADP/ATP exchange with Lactococcus lactis expressing hANT1; assay type: biochemical
T3 sequence (P12235 1-298): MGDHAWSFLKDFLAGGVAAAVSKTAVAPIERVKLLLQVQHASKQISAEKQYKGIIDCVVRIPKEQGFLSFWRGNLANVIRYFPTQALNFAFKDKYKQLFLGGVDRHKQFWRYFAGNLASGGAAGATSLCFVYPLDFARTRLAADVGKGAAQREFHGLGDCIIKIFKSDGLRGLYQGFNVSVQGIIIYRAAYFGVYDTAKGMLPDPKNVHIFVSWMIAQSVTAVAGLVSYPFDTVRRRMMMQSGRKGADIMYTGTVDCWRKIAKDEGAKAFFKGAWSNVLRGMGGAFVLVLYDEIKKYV

[8] = system: MiaPaCa-2 cells; experiment: Oxygen consumption rate in MiaPaCa-2 cells; assay type: cell-based, human; settings: after ADP addition, leelamine 50 pM as printed
Outline: as §1

[9] = target: T1, human ANT2; experiment: ADP/ATP exchange with Lactococcus lactis expressing hANT2; assay type: biochemical
[10] = system: yeast strain expressing hANT3; experiment: microbe, parasite or virus in culture; assay type: cell-based; settings: Saccharomyces cerevisiae, read-out: Activity hANT3 IC50
[11] = in vitro; settings: Saccharomyces cerevisiae
[12] = target: T2, human ANT3; experiment: ADP/ATP exchange with isolated yeast mitochondria expressing hANT3; assay type: biochemical
[13] = in vitro; settings: Saccharomyces cerevisiae; remark: listed apart in the source
[14] = in vitro; settings: Saccharomyces cerevisiae; remark: listed apart in the source
[15] = system: yeast strain expressing hANT1; experiment: microbe, parasite or virus in culture; assay type: cell-based; settings: Saccharomyces cerevisiae, read-out: Activity hANT1 IC50
[16] = system: yeast strain expressing hANT2; experiment: microbe, parasite or virus in culture; assay type: cell-based; settings: Saccharomyces cerevisiae, read-out: Activity hANT2 IC50
[17] = in vitro; settings: Saccharomyces cerevisiae; remark: listed apart in the source
[18] = target: T4, human ANT4 (Homo sapiens, UniProt Q9H0C2); experiment: ADP/ATP exchange with isolated yeast mitochondria expressing hANT4; assay type: biochemical
T4 sequence (Q9H0C2 1-315): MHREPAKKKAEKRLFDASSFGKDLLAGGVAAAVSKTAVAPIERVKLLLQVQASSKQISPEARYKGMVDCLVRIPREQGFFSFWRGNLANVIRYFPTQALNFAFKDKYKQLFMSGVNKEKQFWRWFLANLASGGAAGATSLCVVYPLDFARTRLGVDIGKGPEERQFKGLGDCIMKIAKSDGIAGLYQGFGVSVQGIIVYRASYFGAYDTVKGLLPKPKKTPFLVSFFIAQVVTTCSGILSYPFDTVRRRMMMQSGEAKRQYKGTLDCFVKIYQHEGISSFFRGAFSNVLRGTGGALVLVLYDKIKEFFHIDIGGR

[19] = target: T3, human ANT1; experiment: ADP/ATP exchange with isolated yeast mitochondria expressing hANT1; assay type: biochemical
[20] = system: yeast strain expressing hANT4; experiment: microbe, parasite or virus in culture; assay type: cell-based; settings: Saccharomyces cerevisiae, read-out: Activity hANT4 IC50
[21] = system: human ANT isoforms; experiment: ADP/ATP exchange in isolated yeast mitochondria, human ANT isoforms; assay type: biochemical
[22] = read-out: L. lactis hANT3 IC50, [3H]ADP uptake, ADP/ATP exchange, mean ± SEM
[23] = read-out: L. lactis hANT1 IC50, [3H]ADP uptake, ADP/ATP exchange, mean ± SEM
[24] = read-out: L. lactis hANT2 IC50, [3H]ADP uptake, ADP/ATP exchange, mean ± SEM

Compound: C=C1[C@@H]2CC[C@H]3[C@]4(C)C[C@H](O[C@@H]5O[C@H](CO)[C@@H](OS(=O)(=O)O)[C@H](OS(=O)(=O)O)[C@H]5OC(=O)CC(C)C)C[C@@H](C(=O)O)[C@H]4CC[C@]3(C2)[C@H]1O [ATR, atractyloside]
ADP/ATP exchange activity / ADP uptake [1]: completely inhibited

Compound: CCCCc1oc2ccccc2c1C(=O)c1cc(I)c(OCCN(CC)CC)c(I)c1 [Amiodarone]
activity in LOPAC pilot screen [2]: identified as a hit
cytotoxic effect in glucose-containing medium [3]: exhibited cytotoxic effect in certain strains

Compound: CO[C@H](C/C=C\C=C\CC/C=C/C[C@H](C)/C=C/C(=C\C(=O)O)CC(=O)O)/C(C)=C\C=C(/C)C(=O)O [BKA, bongkrekic acid]
activity in LOPAC pilot screen [2]: weakly active
ADP/ATP exchange activity / ADP uptake [1]: completely inhibited

IC50 [6, 22]: 94 ± 19 µM
IC50 [7, 23]: 54 ± 9 µM
selectivity for hANT2 over hANT3 ([9]; L. lactis assay): ~ 3 fold
IC50 [9, 24]: 36 ± 6.3 µM
Compound: O=C(O)c1ccc2cc(-c3ccc(O)c(C45CC6CC(CC(C6)C4)C5)c3)ccc2c1 [CD437]
oxygen consumption rate (OCR) [4]: inhibited OCR
inhibition of [3H]ADP uptake by L. lactis [5]: inhibited
oxygen consumption rate (OCR) [8]: Neither CD437 nor closantel produced an appreciable level of reduction of OCR
cytotoxic effect in glucose-containing medium [3]: exhibited cytotoxic effect in certain strains

Compound: Cc1cc(C(C#N)c2ccc(Cl)cc2)c(Cl)cc1NC(=O)c1cc(I)cc(I)c1O (centres unmarked) [Closantel]
IC50 [10]: 6.3 ± 2.3 µM
oxygen consumption rate (OCR) [4]: inhibited OCR
IC50 [11]: > 100 µM
IC50 [12]: 100 ± 32 µM
IC50 [13]: > 100 µM
IC50 [14]: > 100 µM
IC50 [15]: 4.7 ± 0.8 µM
inhibition of [3H]ADP uptake by L. lactis [5]: inhibited
IC50 [1]: 92 ± 32 µM
IC50 [16]: 6.1 ± 2.4 µM
IC50 [17]: > 100 µM
IC50 [6]: 47 ± 11 µM
IC50 [7]: 15 ± 2.8 µM
selectivity for hANT1 over hANT3 ([7]; L. lactis assay): ~ 3 fold
IC50 [18]: 64 ± 25 µM
oxygen consumption rate (OCR) [8]: Neither CD437 nor closantel produced an appreciable level of reduction of OCR
IC50 [9]: 24 ± 4.2 µM
IC50 [19]: 52 ± 15 µM
IC50 [20]: 9.6 ± 8.7 µM

Compound: N#CC(C#N)=NNc1ccc(OC(F)(F)F)cc1 [FCCP, carbonyl cyanide-4-(trifluoromethoxy) phenylhydrazone]
[3H]ADP uptake in L. lactis ([9]; 10 μM, L. lactis expressing hANT2 (Fig. 2B right)): inactive

Compound: O=C(Nc1cc(C(F)(F)F)cc(C(F)(F)F)c1)c1cc(Cl)ccc1O [IMD 0354]
IC50 [10]: 0.52 ± 0.08 µM
IC50 [15]: 0.58 ± 0.1 µM
IC50 [16]: 0.45 ± 0.1 µM
IC50 [20]: 0.85 ± 0.07 µM

Compound: CC(C)c1ccc2c(c1)CC[C@H]1[C@](C)(CN)CCC[C@]21C [Leelamine]
oxygen consumption rate (OCR) [4]: decreased the OCR to a similar extent as cATR
effect on hANT activity in mitochondrial assays ([21]; 100 μM, all isoforms): inhibited hANT activity
effect on translocase activity in mitochondria ([21]; 10 and 30 μM, hANT4, hANT3 and particularly hANT2 strains): increased translocase activity
inhibition of [3H]ADP uptake by L. lactis [5]: inhibited
effect on translocase activity in L. lactis expressing hANT3 ([6]; Fig. 3C): inhibited the activity
IC50 [6, 22]: 47 ± 11 µM
effect on translocase activity in L. lactis expressing hANT1 ([7]; Fig. 3C): increased translocase activity
IC50 [7, 23]: > 100 µM
oxygen consumption rate (OCR) [8]: decreased OCR
effect on translocase activity in L. lactis expressing hANT2 ([9]; Fig. 3C): increased translocase activity
IC50 [9, 24]: > 100 µM

Compound: CN(C)c1ccc(O)c2c1C[C@H]1C[C@H]3[C@H](N(C)C)C(O)=C(C(N)=O)C(=O)[C@@]3(O)C(O)=C1C2=O [Minocycline]
IC50 [10]: > 100 µM
IC50 [11]: > 100 µM
IC50 [13]: > 100 µM
inhibition of exchange activity in the mitochondrial assay ([21]; 30 μM, in at least one yeast strain (Suppl. Table S1)): strong inhibition
IC50 [14]: > 100 µM
IC50 [15]: > 100 µM
inhibition of [3H]ADP uptake by L. lactis [5]: completely inactive
IC50 [16]: > 100 µM
IC50 [17]: > 100 µM
IC50 [20]: > 100 µM

Compound: C[C@@H]1C[C@H]2CC[C@H](O2)[C@H](C)C(=O)O[C@@H](C)C[C@@H]2CC[C@@H](O2)[C@@H](C)C(=O)O[C@H](C)C[C@H]2CC[C@H](O2)[C@H](C)C(=O)O[C@@H](C)C[C@@H]2CC[C@@H](O2)[C@@H](C)C(=O)O1 [Nonactin]
IC50 [10]: 4.7 ± 1.5 µM
IC50 [11]: > 100 µM
IC50 [13]: > 100 µM
IC50 [14]: > 100 µM
IC50 [15]: 4.4 ± 1.3 µM
IC50 [16]: 3.3 ± 1.1 µM
IC50 [17]: > 100 µM
IC50 [20]: 3.3 ± 0.4 µM

Compound: CC(C)(C)c1cc(C=C(C#N)C#N)cc(C(C)(C)C)c1O [Tyrphostin A9]
IC50 [10]: 24 ± 10 µM
IC50 [11]: > 100 µM
IC50 [13]: > 100 µM
IC50 [14]: > 100 µM
IC50 [15]: 42 ± 20 µM
IC50 [16]: 35 ± 15 µM
IC50 [17]: > 100 µM
IC50 [20]: 13 ± 4 µM

Compound: C=C1[C@@H]2CC[C@H]3[C@]4(C)C[C@H](O[C@@H]5O[C@H](CO)[C@@H](OS(=O)(=O)O)[C@H](OS(=O)(=O)O)[C@H]5OC(=O)CC(C)C)CC(C(=O)O)(C(=O)O)[C@H]4CC[C@]3(C2)[C@H]1O [cATR, carboxyatractyloside]
oxygen consumption rate (OCR) [4]: decreased OCR
ADP/ATP exchange activity / ADP uptake [1]: completely inhibited
IC50 [6, 22]: 0.0023 ± 0.0007 µM
IC50 [7, 23]: 0.0024 ± 0.0005 µM
oxygen consumption rate (OCR) [8]: decreased OCR
IC50 [9, 24]: 0.0017 ± 0.0004 µM

Compound: COc1ccc2c(c[n+](C)c3c4cc5c(cc4ccc23)OCO5)c1OC [chelerythrine]
ADP/ATP exchange activity / ADP uptake [1]: reduced ADP uptake

ADP/ATP exchange activity / ADP uptake [1]: reduced ADP uptake
Compound: O=C(O)c1nn(Cc2ccc(Cl)cc2Cl)c2ccccc12 [lonidamine]

Compound: antimycin
ADP/ATP exchange activity / ADP uptake [1]: reduced ADP uptake
